Results as given in ChEMBL document CHEMBL3745614, “Potent and selective N-(4-sulfamoylphenyl)thiourea-based GPR55 agonists” (Eur J Med Chem, 2016).

Assays:
[1] = target: T1, G-protein coupled receptor 55 (Homo sapiens, UniProt Q9Y2T6); assay: Agonist activity at human GPR55 expressed in CHOK1 cells at 10 uM by pathHunter beta-arrestin assay relative to LPI; format: cell-based; conditions: CHO-K1
In short: (§1)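 PathHunter eXpress GPR55 CHO-K1 β-arrestin kit run per the kit protocol, compounds screened at 10 μM. Luminescence read and expressed as percentage of the signal from bovine liver LPI at 1 μM. Mean with range of two experiments, each done in duplicate.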

[2] = target: Cannabinoid receptor 1 (Homo sapiens) (UniProt P21554); assay: Agonist activity at CBR1 (unknown origin) assessed as [35S]GTPgammaS binding at 10 uM by […] assay relative to control; format: functional
Chain of Cannabinoid receptor 1 (Homo sapiens) (P21554 whole entry): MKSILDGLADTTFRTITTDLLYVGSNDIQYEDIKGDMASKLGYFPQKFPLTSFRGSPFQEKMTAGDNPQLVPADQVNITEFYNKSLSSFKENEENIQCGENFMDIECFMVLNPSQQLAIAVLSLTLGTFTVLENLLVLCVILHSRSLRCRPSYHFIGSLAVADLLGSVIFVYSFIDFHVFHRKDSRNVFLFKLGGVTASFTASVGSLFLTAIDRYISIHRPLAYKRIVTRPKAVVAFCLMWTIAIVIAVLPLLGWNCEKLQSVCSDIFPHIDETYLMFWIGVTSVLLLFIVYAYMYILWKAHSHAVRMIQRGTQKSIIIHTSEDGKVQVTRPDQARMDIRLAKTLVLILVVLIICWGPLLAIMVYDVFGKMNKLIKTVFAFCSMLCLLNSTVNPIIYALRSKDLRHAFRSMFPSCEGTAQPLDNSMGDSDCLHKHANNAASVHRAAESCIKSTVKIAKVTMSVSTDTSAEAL

[3] = target: Cannabinoid receptor 2 (Homo sapiens) (UniProt P34972); assay: Antagonist activity at human CBR2 assessed as [35S]GTPgammaS binding at 10 uM by […] assay relative to control; format: functional; parameters: scale not given: the % may be the effect or the level left
Chain of Cannabinoid receptor 2 (Homo sapiens) (P34972 whole entry): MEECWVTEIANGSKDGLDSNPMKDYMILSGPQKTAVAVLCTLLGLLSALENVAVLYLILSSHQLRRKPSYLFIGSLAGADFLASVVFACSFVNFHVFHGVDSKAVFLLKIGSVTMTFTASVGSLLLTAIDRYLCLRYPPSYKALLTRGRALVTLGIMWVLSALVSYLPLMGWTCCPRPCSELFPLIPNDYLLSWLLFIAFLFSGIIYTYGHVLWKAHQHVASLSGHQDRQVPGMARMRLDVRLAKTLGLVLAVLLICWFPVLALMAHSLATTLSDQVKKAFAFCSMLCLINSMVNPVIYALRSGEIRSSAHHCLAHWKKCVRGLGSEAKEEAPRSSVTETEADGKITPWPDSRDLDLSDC

[4] = target: Cannabinoid receptor 2 (Homo sapiens) (UniProt P34972); assay: Agonist activity at CBR2 (unknown origin) assessed as [35S]GTPgammaS binding at 10 uM by […] assay relative to control; format: functional
[5] = target: T2, Fatty-acid amide hydrolase 1 (Homo sapiens) (UniProt O00519); assay: Inhibition of human FAAH expressed in African green monkey COS-7 cell membranes using [3H]-AEA as substrate assessed as residual activity at 10 uM preincubated for 10 mins followed by substrate addition measured after 10 mins by liquid scintillation counting analysis relative to control
T2 sequence (whole entry): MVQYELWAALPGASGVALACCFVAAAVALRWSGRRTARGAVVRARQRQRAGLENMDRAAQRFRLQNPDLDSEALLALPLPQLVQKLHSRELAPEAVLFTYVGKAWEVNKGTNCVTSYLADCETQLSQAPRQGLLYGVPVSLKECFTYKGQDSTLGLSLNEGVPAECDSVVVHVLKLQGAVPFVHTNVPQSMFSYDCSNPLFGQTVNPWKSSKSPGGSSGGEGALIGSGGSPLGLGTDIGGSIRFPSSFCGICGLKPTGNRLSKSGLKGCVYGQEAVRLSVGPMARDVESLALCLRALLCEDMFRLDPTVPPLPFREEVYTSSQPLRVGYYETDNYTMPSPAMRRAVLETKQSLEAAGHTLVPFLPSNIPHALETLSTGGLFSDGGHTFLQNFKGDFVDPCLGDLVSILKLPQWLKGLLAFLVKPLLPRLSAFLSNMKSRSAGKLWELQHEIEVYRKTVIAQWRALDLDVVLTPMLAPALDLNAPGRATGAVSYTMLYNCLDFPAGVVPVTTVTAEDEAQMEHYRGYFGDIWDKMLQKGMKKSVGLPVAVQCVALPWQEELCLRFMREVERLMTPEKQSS
In short: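 Membranes of COS-7 cells overexpressing hFAAH, 1 μg protein per incubation. Substrate 20 μM AEA including 10 nM [3H]AEA (60 Ci/mmol). Compounds tested at 10 μM.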

[6] = target: T3, Monoglyceride lipase (Homo sapiens) (UniProt Q99685); assay: Inhibition of human MGL expressed in […] cells using 2AG as substrate assessed as residual activity at 10 uM preincubated for 10 mins followed by substrate addition measured after 10 mins by HPLC analysis; format: cell-based
T3 sequence (whole entry): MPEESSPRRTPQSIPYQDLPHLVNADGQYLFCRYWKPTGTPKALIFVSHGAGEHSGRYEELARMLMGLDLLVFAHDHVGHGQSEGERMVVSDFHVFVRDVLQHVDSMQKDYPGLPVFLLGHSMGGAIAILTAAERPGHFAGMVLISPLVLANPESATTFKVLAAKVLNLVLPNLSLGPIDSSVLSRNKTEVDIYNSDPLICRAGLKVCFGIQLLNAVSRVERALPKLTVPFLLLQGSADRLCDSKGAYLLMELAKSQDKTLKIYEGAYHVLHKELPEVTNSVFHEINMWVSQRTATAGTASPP
In short: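 Lysates of HEK cells overexpressing hMGL, 2.5 μg protein per incubation, substrate at 50 μM. Compounds tested at 10 μM.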

[7] = target: T4, Lysophosphatidylserine lipase ABHD12 (Homo sapiens) (UniProt Q8N2K0); assay: Inhibition of human ABHD12 expressed in […] cells using 2-AG as substrate assessed as glycerol liberation at 10 uM preincubated for 30 mins followed by 2-AG addition measured for 90 mins by fluorescent glycerol assay relative to control; format: cell-based; parameters: scale not given: the % may be the effect or the level left
T4 sequence (whole entry): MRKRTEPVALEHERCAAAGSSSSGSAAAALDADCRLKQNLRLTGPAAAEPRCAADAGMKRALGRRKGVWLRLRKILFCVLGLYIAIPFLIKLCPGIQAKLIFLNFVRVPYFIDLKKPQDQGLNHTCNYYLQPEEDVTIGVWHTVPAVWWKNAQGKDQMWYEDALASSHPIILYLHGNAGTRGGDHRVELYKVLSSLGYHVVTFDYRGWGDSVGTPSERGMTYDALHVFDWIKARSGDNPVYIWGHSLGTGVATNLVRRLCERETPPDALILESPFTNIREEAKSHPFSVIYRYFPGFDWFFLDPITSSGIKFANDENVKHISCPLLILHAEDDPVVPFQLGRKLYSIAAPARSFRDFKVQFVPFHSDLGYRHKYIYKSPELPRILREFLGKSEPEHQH
In short: (§2)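 Lysates of HEK293 cells transiently overexpressing hABHD6 or hABHD12, 0.3 μg protein/well. Pretreated 30 min with DMSO or compound, then 2-AG added (12.5 μM final). Glycerol release coupled enzymatically to H2O2-dependent resorufin formation; fluorescence (ex 530/em 590 nm) followed kinetically for 90 min.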

[8] = target: T5, Monoacylglycerol lipase ABHD6 (Homo sapiens) (UniProt Q9BV23); assay: Inhibition of human ABHD6 expressed in […] cells using 2-AG as substrate assessed as glycerol liberation at 10 uM preincubated for 30 mins followed by 2-AG addition measured for 90 mins by fluorescent glycerol assay relative to control; format: cell-based; parameters: scale not given: the % may be the effect or the level left; in short: as §2
T5 sequence (whole entry): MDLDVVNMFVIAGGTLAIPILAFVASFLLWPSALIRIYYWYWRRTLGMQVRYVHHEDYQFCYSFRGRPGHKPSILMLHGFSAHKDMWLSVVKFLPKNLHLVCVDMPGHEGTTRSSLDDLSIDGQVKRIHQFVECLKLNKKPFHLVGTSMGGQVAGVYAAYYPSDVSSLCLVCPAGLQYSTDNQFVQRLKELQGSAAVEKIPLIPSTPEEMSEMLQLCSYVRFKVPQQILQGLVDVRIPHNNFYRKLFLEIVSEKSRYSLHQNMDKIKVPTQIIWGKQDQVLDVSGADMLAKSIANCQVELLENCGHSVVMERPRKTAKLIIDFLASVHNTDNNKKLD

[9] = target: T5, Monoacylglycerol lipase ABHD6 (Homo sapiens); assay: Inhibition of human ABHD6 expressed in […] cells using 2-AG as substrate assessed as glycerol liberation at 1 uM preincubated for 30 mins followed by 2-AG addition measured for 90 mins by fluorescent glycerol assay relative to control; format: cell-based; parameters: scale not given: the % may be the effect or the level left; in short: as §2
[10] = target: T1, G-protein coupled receptor 55; assay: Agonist activity at human GPR55 expressed in CHOK1 cells at 10 uM by pathHunter beta-arrestin assay relative to control; format: cell-based; conditions: CHO-K1; in short: as §1
[11] = target: Cannabinoid receptor 1 (Homo sapiens) (UniProt P21554); assay: Antagonist activity at human CBR1 assessed as [35S]GTPgammaS binding at 10 uM by radiometric assay relative to control; parameters: scale not given: the % may be the effect or the level left
[12] = target: T1, G-protein coupled receptor 55; assay: Agonist activity at human GPR55 expressed in HEK293 cells assessed as calcium signalling by fura 2-based digital epifluorescence microscopy; format: functional, cell-based
In short: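 HEK293 cells stably expressing GPR55, grown on poly-L-lysine coated glass coverslips and serum-starved overnight. Compounds applied by bath perfusion in HEPES-buffered saline at 30-32 °C. Single-cell fura 2 ratiometric imaging (350/380 nm) every 5 s. Peak responses pooled from 24 cells (12 random cells from each of two experiments) per concentration; EC50 with 95% CI from concentration-response curves. ARA-LPI used as reference agonist.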

T1 sequence (Q9Y2T6 whole entry): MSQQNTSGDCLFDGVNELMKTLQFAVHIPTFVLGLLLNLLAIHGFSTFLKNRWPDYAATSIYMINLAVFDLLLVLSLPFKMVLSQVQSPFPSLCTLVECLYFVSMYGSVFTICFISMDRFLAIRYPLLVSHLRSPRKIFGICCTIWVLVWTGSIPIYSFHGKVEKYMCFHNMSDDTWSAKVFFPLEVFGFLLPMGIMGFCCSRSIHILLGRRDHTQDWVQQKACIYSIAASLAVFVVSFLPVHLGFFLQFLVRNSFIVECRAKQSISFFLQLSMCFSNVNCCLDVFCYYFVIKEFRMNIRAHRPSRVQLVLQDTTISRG

Compound	Activity [1]	Activity [2]	Activity [3]	Activity [4]	Activity [5]	Activity [6]	Activity [7]	Activity [8]	Activity [9]	Activity [10]	Activity [11]	EC50 [12]
Cc1ccc(C(=O)NC(=S)Nc2ccc(S(=O)(=O)NC(C)C)cc2)c(Br)c1	70%	103%	100%	88%	97%	89%	74%	59%	106%	105%	88%	–
CN(C)S(=O)(=O)c1ccc(NC(=S)NC(=O)c2ccc(-c3ccccc3)cc2)cc1	101%	105%	96%	90%	54%	93%	74%	79%	–	148%	96%	55.7 nM
CC(=O)NS(=O)(=O)c1ccc(NC(=S)NC(=O)c2cccc3ccccc23)cc1	66%	96%	97%	94%	107%	98%	82%	88%	–	99%	101%	–
CN1CCN(S(=O)(=O)c2ccc(NC(=S)NC(=O)c3ccc(-c4ccccc4)cc3)cc2)CC1	148%	101%	95%	101%	101%	97%	81%	76%	–	218%	91%	218 nM
COc1ccc(C(=O)NC(=S)Nc2ccc(S(=O)(=O)NC(C)C)cc2)cc1	62%	93%	92%	90%	103%	93%	78%	66%	102%	91%	95%	–
C=CCN(CC=C)S(=O)(=O)c1ccc(NC(=S)NC(=O)c2ccc(-c3ccccc3)cc2)cc1	–	95%	105%	100%	92%	96%	72%	74%	–	176%	80%	–
CC(=O)NS(=O)(=O)c1ccc(NC(=S)NC(=O)c2ccc(C(C)C)cc2)cc1	67%	100%	92%	96%	103%	99%	88%	81%	–	99%	98%	–
CCCCC/C=C\C/C=C\C/C=C\C/C=C\CCCC(=O)OC[C@@H](O)COP(=O)(O)O[C@@H]1[C@@H](O)[C@H](O)[C@@H](O)[C@H](O)[C@@H]1O	–	–	–	–	–	–	–	–	–	–	–	20.2 nM

The next lines start with the values.

Activity [1]	Activity [2]	Activity [3]	Activity [4]	Activity [5]	Activity [6]	Activity [7]	Activity [8]	Activity [9]	Activity [10]	Activity [11]	EC50 [12]	Compound
–	147%	89%	95%	34%	94%	84%	85%	–	150%	119%	–	NS(=O)(=O)c1ccc(NC(=S)NC(=O)c2ccc(-c3ccccc3)cc2)cc1
91%	96%	100%	90%	95%	104%	83%	97%	–	134%	78%	–	CCCCc1ccc(NS(=O)(=O)c2ccc(NC(=S)NC(=O)c3ccc(-c4ccccc4)cc3)cc2)cc1
178%	100%	96%	90%	103%	104%	78%	78%	–	263%	95%	6.2 nM	O=C(NC(=S)Nc1ccc(S(=O)(=O)Nc2ccccc2)cc1)c1ccc(-c2ccccc2)cc1
158%	93%	101%	94%	89%	105%	82%	93%	–	231%	84%	–	O=C(NC(=S)Nc1ccc(S(=O)(=O)Nc2ccc(Cl)cc2)cc1)c1ccc(-c2ccccc2)cc1
172%	128%	85%	85%	96%	103%	77%	67%	103%	252%	91%	176 nM	CCCNS(=O)(=O)c1ccc(NC(=S)NC(=O)c2ccc(-c3ccccc3)cc2)cc1
197%	97%	83%	93%	106%	97%	86%	86%	–	291%	94%	5.6 nM	O=C(NC(=S)Nc1ccc(S(=O)(=O)NCc2ccccc2)cc1)c1ccc(-c2ccccc2)cc1
